The Ki is the dissociation constant of the complex between target and ligand, obtained from inhibition or displacement. The low end stands for a stronger hold on the target, the high end for a looser hold on the target.

Experiment [1] deals with E3 ubiquitin-protein ligase XIAP (Homo sapiens) (UniProt P98170). The experiment is described as follows: Inhibition of human recombinant GST tagged XIAP expressed in Escherichia coli assessed as restoration of XIAP-mediated suppression of caspase-3 activity after 1 hrs using fluorogenic tetrapeptide Ac-DEVD-AFC substrate by caspase de-repression assay.
Sequence of E3 ubiquitin-protein ligase XIAP (Homo sapiens) (P98170 whole entry, the tested form may be a part): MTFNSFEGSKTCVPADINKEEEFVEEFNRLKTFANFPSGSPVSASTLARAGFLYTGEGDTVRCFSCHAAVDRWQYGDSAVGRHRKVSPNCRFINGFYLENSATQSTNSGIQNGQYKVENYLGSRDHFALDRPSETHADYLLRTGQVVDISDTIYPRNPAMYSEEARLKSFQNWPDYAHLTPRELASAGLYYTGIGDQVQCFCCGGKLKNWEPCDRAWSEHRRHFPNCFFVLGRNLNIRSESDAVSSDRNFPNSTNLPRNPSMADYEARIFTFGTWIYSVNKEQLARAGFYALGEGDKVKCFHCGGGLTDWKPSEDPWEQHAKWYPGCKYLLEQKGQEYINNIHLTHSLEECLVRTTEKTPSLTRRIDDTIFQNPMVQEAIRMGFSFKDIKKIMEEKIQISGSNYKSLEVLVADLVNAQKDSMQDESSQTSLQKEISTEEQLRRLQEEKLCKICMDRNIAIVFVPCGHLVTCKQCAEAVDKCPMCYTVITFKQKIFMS
A further experiment concerns the target T1, Caspase-3 (Homo sapiens) (UniProt P42574).
T1 sequence (whole entry): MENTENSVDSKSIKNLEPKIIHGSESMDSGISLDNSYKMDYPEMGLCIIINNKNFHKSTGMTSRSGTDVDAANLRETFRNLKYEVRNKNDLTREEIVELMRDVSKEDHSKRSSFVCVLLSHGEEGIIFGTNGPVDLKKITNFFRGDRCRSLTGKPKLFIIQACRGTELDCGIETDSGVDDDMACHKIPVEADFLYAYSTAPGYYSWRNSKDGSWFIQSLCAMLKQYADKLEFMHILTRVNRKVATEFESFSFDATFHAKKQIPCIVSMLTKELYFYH
The experiment is described as follows: Effect on human caspase-3 activity at 10 uM in the absence of XIAP after 1 hrs using fluorogenic tetrapeptide Ac-DEVD-AFC as substrate.

The target of experiment [2] is E3 ubiquitin-protein ligase XIAP (Homo sapiens) (UniProt P98170). Briefly: Inhibition of human GST-tagged XIAP binding to active human caspase-3 at 3 uM after 1 hrs by GST pull-down assay.
In experiment [3] the target is Protein kinase C alpha type (Homo sapiens, UniProt P17252). Briefly: Inhibition of [3H]PDBu binding to PKCalpha-C1A domain peptide.
Experiment [4] deals with Protein kinase C beta type (Homo sapiens, UniProt P05771). Briefly: Inhibition of [3H]PDBu binding to PKCbeta-C1A domain peptide.
Sequence of Protein kinase C beta type (P05771 whole entry, the tested form may be a part): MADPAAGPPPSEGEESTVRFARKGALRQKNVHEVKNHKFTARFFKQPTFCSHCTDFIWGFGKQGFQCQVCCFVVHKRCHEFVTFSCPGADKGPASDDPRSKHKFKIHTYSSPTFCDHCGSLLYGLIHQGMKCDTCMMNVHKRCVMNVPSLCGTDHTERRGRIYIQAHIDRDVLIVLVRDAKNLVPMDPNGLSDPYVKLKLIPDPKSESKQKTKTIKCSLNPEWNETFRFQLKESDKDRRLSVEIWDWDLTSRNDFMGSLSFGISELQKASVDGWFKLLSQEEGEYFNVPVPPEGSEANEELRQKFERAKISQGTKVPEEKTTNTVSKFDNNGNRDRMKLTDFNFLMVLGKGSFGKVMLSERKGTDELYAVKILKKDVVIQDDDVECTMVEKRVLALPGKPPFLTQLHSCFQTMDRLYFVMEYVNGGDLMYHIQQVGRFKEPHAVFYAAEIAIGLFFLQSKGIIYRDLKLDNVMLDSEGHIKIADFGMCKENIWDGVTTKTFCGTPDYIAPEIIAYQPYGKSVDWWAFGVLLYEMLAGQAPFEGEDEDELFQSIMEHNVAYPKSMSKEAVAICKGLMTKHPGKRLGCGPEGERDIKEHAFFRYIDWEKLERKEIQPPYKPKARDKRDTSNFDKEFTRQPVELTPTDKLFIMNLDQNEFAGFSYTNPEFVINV
The target of experiment [5] is Protein kinase C gamma type (Homo sapiens, UniProt P05129). The experiment is described as follows: Inhibition of [3H]PDBu binding to PKCgamma-C1A domain peptide.
Experiment [6] addresses Protein kinase C delta type (Homo sapiens, UniProt Q05655). The experiment is described as follows: Inhibition of [3H]PDBu binding to PKCdelta-C1B domain peptide.
Experiment [7] has as its target T2, Protein kinase C epsilon type (Homo sapiens, UniProt Q02156).
T2 sequence (Q02156 whole entry): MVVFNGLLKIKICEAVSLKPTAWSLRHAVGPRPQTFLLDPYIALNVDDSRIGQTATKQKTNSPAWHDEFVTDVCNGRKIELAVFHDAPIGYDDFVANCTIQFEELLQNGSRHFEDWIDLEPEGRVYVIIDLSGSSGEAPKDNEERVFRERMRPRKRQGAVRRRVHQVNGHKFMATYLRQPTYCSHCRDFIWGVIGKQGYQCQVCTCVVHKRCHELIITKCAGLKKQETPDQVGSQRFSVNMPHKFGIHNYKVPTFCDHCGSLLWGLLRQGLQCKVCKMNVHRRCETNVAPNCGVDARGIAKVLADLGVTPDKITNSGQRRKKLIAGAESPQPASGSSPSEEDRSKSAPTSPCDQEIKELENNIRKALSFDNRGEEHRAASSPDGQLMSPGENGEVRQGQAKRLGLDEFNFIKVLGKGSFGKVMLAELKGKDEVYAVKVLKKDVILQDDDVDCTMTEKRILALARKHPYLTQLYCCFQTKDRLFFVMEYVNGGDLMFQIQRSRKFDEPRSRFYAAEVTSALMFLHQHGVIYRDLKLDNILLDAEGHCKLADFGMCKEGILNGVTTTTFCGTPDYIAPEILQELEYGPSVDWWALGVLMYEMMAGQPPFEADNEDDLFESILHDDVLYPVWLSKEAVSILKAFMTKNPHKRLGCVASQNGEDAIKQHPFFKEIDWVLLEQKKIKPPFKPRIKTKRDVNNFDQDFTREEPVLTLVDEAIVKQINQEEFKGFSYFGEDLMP
The experiment is described as follows: Inhibition of [3H]PDBu binding to PKCepsilon-C1B domain peptide.

Experiment [8] deals with Protein kinase C eta type (Homo sapiens, UniProt P24723). The experiment is described as follows: Inhibition of [3H]PDBu binding to PKCeta-C1B domain peptide.
Sequence of Protein kinase C eta type (P24723 whole entry, the tested form may be a part): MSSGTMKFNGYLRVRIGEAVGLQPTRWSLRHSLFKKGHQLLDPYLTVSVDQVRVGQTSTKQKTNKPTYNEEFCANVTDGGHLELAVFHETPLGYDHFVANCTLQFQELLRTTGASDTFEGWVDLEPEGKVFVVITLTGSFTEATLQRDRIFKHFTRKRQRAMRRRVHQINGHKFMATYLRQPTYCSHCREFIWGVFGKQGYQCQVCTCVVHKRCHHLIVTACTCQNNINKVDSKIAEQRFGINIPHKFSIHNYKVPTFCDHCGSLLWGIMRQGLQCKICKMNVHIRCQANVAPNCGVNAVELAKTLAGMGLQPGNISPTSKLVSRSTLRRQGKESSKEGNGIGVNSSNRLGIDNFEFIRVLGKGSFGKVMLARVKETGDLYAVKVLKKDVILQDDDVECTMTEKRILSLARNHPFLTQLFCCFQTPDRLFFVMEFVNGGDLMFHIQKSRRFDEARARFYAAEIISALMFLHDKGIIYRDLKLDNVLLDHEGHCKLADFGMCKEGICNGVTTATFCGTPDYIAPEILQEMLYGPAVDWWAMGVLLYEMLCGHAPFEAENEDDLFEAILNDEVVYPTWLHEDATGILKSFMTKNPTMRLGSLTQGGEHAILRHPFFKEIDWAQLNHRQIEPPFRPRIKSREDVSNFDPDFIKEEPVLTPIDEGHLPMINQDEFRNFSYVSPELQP
In experiment [9] the test system is HeLa. Briefly: Induction of sensitization of human HeLa cells to camptothecin-induced apoptosis at 10 uM after 48 hrs by trypan blue dye exclusion assay. The format is functional, cell-based. In a few lines:
(§1)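 HeLa cells seeded at 2×10^4 cells/well, cultured overnight, then exposed to test compounds at various concentrations for 48 h. Viable cells counted by trypan blue dye exclusion.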

The test system of experiment [10] is HeLa. The experiment is described as follows: Induction of sensitization of human HeLa cells to camptothecin-induced apoptosis assessed as induction DNA fragmentation at 10 uM after 24 hrs by propidium iodide-staining based FACS assay. The format is functional, cell-based. In a few lines:
(§2)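 HeLa cells seeded at 1×10^5 cells/well and cultured overnight, then exposed to various concentrations of test compounds for 24 h. Nuclei stained with propidium iodide. Cell death measured by flow cytometry as DNA fragmentation, read as the sub-G1 population.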
For orientation: A flow cytometer gives signals particle by particle.

Experiment [11] has as its system HeLa. The experiment is described as follows: Induction of sensitization of human HeLa cells to staurosporine-induced apoptosis assessed as induction DNA fragmentation at 10 uM after 24 hrs by propidium iodide-staining based FACS assay. The format is functional, cell-based. In a few lines:
as §2

Experiment [12] has as its system HeLa. The experiment is described as follows: Induction of sensitization of human HeLa cells to staurosporine-induced apoptosis at 10 uM after 48 hrs by trypan blue dye exclusion assay. The format is functional, cell-based. In a few lines: as §1
For experiment [13], the system named is HeLa. The experiment is described as follows: Suppression of camptothecin-induced apoptosis in human HeLa cells assessed as reduction in DNA fragmentation at 100 uM after 24 hrs by propidium iodide-staining based FACS assay. The format is functional, cell-based. In a few lines:
(§3)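 HeLa cells seeded at 1×10^5 cells/well, cultured overnight, treated with test compounds at various concentrations for 24 h. Nuclei stained with propidium iodide; cell death scored by flow cytometry as the sub-G1 (fragmented DNA) population.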

Experiment [14] concerns HeLa. The experiment is described as follows: Suppression of staurosporine-induced apoptosis in human HeLa cells assessed as reduction in DNA fragmentation at 100 uM after 24 hrs by propidium iodide-staining based FACS assay. The format is functional, cell-based. In a few lines: as §3
Experiment [15] relates to HeLa. Briefly: Induction of sensitization of human HeLa cells to camptothecin-induced apoptosis assessed as induction DNA fragmentation at 160 nM after 24 hrs by propidium iodide-staining based FACS assay. The format is functional, cell-based. A digest of the protocol: as §2
In experiment [16] the test system is HeLa. The experiment is described as follows: Induction of sensitization of human HeLa cells to staurosporine-induced apoptosis assessed as induction DNA fragmentation at 160 nM after 24 hrs by propidium iodide-staining based FACS assay. The format is functional, cell-based. A digest of the protocol:
as §2

The source made the active and inactive calls. The calls are words filed in the database; no cut-off is given here. Residues, ends and D or L forms follow the SMILES beside them. *: point of attachment. Cbz = O=C(OCc1ccccc1)*; CH2F = FC*

Sequence of Protein kinase C delta type (Q05655 whole entry, the tested form may be a part): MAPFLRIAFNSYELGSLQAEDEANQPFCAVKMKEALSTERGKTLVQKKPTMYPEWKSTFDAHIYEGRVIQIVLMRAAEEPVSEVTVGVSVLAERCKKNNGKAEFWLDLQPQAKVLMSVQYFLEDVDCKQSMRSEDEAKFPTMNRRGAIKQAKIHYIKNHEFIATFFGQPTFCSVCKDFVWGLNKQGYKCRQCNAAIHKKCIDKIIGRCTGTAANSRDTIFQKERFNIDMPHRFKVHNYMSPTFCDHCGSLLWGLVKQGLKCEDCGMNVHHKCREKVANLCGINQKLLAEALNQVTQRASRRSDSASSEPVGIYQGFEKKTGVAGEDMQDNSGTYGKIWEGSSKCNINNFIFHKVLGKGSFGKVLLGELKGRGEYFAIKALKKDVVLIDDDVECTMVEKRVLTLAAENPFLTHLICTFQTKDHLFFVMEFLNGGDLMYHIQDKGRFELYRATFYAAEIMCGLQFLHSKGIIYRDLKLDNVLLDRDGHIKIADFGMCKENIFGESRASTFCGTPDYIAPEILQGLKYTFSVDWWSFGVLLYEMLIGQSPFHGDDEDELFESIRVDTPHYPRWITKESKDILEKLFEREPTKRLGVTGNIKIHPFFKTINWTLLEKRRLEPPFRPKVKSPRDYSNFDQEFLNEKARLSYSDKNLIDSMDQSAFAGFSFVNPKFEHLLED

`C=C[C@@]1(C)CC[C@](C)(C(C)C)c2cc3c4c(c[nH]c4c21)CC(=O)NC(=O)[C@H](C(C)C)N3C`: the inhibition result in experiment [1] and in experiment [2] was “Active” in each case. The inhibition entry on Caspase-3 (Homo sapiens) was “inactive”. Besides, the Ki in experiment [3] stood at 600 nM; in [4], 730 nM; in experiment [5], 660 nM; in [6] it was 87 nM; in experiment [7] it was 480 nM; in [8], 360 nM. Also, the outcome in the experiment with HeLa [9], in the experiment with HeLa [10], with HeLa [11] and in the experiment with HeLa [12] was Active.
`COC(=O)C[C@H](NC(=O)[C@H](C)NC(=O)[C@@H](NC(=O)OCc1ccccc1)C(C)C)C(=O)CF` (Cbz-Val-Ala-Asp(OMe)-CH2F): the result in the experiment on HeLa [13] and with HeLa [14] was inactive.
In the case of `CCCCCCCCCCCCCC(=O)O[C@@H]1[C@@H](C)[C@@]2(O)[C@@H](C=C(CO)C[C@]3(O)C(=O)C(C)=C[C@@H]23)[C@@H]2C(C)(C)[C@]12OC(C)=O`, the outcome in the experiment on HeLa [15] and in the experiment with HeLa [16] was inactive.
Turning to `C=C[C@]1(C)CC[C@@](C)(C(C)C)c2cc3c4c(c[nH]c4c21)C[C@@H](CO)NC(=O)[C@H](C(C)C)N3C`, the inhibition result in experiment [1] and in experiment [2] was “inactive” throughout. In addition, the outcome at Caspase-3 (Homo sapiens) was Active. The result in the experiment with HeLa [10] and with HeLa [11] was inactive.

For the origin of these results see ChEMBL document CHEMBL1806492, “Generation of 'Unnatural Natural Product' library and identification of a small molecule inhibitor of XIAP” (Bioorg Med Chem, 2011).
